Data from ChEMBL document CHEMBL1135716, “A three-dimensional quantitative structure-activity relationship study of heparin-binding epidermal growth factor shedding inhibitors using comparative molecular field analysis” (J Med Chem, 2002).

Experiment: Heparin-binding epidermal growth factor (HB-EGF) shedding inhibition
Method in brief: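 Cell-based shedding assay using HT-1080 fibrosarcoma transfectants that express human placental alkaline phosphatase-tagged HB-EGF. Cells were grown 24 h at 2×10^5/well in MEM with 10% FCS, washed, and preincubated 30 min with compound in MEM containing 1% DMSO. They were then stimulated with 60 nM TPA for 60 min. Supernatant was heated 10 min at 65 °C, then given p-nitrophenyl phosphate substrate (pH 9.8) for 2 h, and A405 was read. IC50 was taken from a concentration series.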

Question: For `CCOCCCOc1ccc(S(=O)(=O)N2Cc3cc(O)c(O)cc3C[C@@H]2C(=O)NO)cc1`, which IC50 is on record?
Answer: 210 nM

Question: Which IC50 does the source give for `NS(=O)(=O)c1ccc(-c2ccc(S(=O)(=O)N3Cc4ccccc4C[C@@H]3C(=O)NO)cc2)cc1` here?
Answer: 20000 nM

Question: For `Cc1ccc(S(=O)(=O)N2Cc3ccccc3C[C@@H]2C(=O)NO)cc1`, which IC50 is on record?
Answer: 830 nM

Question: With `CC(C)COCCCOc1ccc(S(=O)(=O)N2Cc3nccnc3C[C@@H]2C(=O)NO)cc1` as the compound, how does the IC50 read?
Answer: 560 nM

Question: For `Cc1ccc(S(=O)(=O)N2Cc3cc(O)c(O)cc3C[C@@H]2C(=O)NO)s1`, which IC50 is on record?
Answer: 5400 nM

Question: With `C=Cc1ccc(S(=O)(=O)N2Cc3nccnc3C[C@@H]2C(=O)NO)cc1` as the compound, how does the IC50 read?
Answer: 1100 nM

Question: With `COc1ccc(S(=O)(=O)N2Cc3cc(NC(=O)[C@H](N)Cc4ccccc4)ccc3C[C@@H]2C(=O)NO)cc1` as the compound, how does the IC50 read?
Answer: 570 nM

Question: For `O=C(NO)[C@H]1Cc2nccnc2CN1S(=O)(=O)c1cccnc1`, which IC50 is on record?
Answer: 6900 nM

Question: Which IC50 does the source give for `O=C(NO)[C@H]1Cc2nccnc2CN1S(=O)(=O)c1ccc(Oc2ccc(Oc3ccccc3)cc2)cc1` here?
Answer: 6100 nM

Question: Which IC50 does the source give for `O=C(NO)[C@H]1Cc2nccnc2CN1S(=O)(=O)c1ccc([N+](=O)[O-])cc1` here?
Answer: 70000 nM

Question: With `O=C(NO)[C@H]1Cc2nccnc2CN1S(=O)(=O)c1ccc(C(F)(F)F)cc1` as the compound, how does the IC50 read?
Answer: 40000 nM

Question: With `O=C(NO)[C@H]1Cc2nccnc2CN1S(=O)(=O)c1ccc(-c2ccccc2)cc1` as the compound, how does the IC50 read?
Answer: 1500 nM

Question: With `COc1ccc(S(=O)(=O)N2Cc3cc(O)c(O)cc3C[C@@H]2C(=O)NO)cc1` as the compound, how does the IC50 read?
Answer: 730 nM

Question: With `COCCCOc1ccc(S(=O)(=O)N2Cc3cc(N)ccc3C[C@@H]2C(=O)NO)cc1` as the compound, how does the IC50 read?
Answer: 39 nM

Question: For `COc1ccc(CCS(=O)(=O)N2Cc3nccnc3C[C@@H]2C(=O)NO)cc1`, which IC50 is on record?
Answer: 6700 nM

Question: Which IC50 does the source give for `O=C(O)c1ccc(S(=O)(=O)N2Cc3nccnc3C[C@@H]2C(=O)NO)cc1` here?
Answer: 70000 nM

Question: For `O=C(NO)[C@H]1Cc2cc(O)c(O)cc2CN1S(=O)(=O)c1ccc(-c2ccccc2)cc1`, which IC50 is on record?
Answer: 1290 nM

Question: Which IC50 does the source give for `CCCCCC(=O)Nc1ccc(S(=O)(=O)N2Cc3nccnc3C[C@@H]2C(=O)NO)cc1` here?
Answer: 7700 nM

Question: For `CCCOc1ccc(S(=O)(=O)N2Cc3nccnc3C[C@@H]2C(=O)NO)cc1`, which IC50 is on record?
Answer: 1000 nM

Question: Which IC50 does the source give for `O=C(NO)[C@H]1Cc2nccnc2CN1S(=O)(=O)c1ccc(OCCCBr)cc1` here?
Answer: 600 nM

Question: For `CS(=O)(=O)CCCOc1ccc(S(=O)(=O)N2Cc3nccnc3C[C@@H]2C(=O)NO)cc1`, which IC50 is on record?
Answer: 1800 nM

Question: With `Nc1ccc2c(c1)CN(S(=O)(=O)c1ccc(Oc3ccccc3)cc1)[C@@H](C(=O)NO)C2` as the compound, how does the IC50 read?
Answer: 490 nM

Question: Which IC50 does the source give for `C#Cc1ccc(S(=O)(=O)N2Cc3nccnc3C[C@@H]2C(=O)NO)cc1` here?
Answer: 130 nM

Question: For `Nc1ccc(Oc2ccc(S(=O)(=O)N3Cc4nccnc4C[C@@H]3C(=O)NO)cc2)cc1`, which IC50 is on record?
Answer: 1000 nM

Question: Which IC50 does the source give for `Nc1cccc(S(=O)(=O)N2Cc3ccccc3C[C@@H]2C(=O)NO)c1` here?
Answer: 1100 nM

Question: For `O=C(NO)[C@H]1Cc2nccnc2CN1S(=O)(=O)c1ccc(OCCO)cc1`, which IC50 is on record?
Answer: 1500 nM

Question: Which IC50 does the source give for `O=C(NO)[C@H]1Cc2cc(O)c(O)cc2CN1S(=O)(=O)c1cccs1` here?
Answer: 160 nM

Question: For `O=C(NO)[C@H]1Cc2cc(O)c(O)cc2CN1S(=O)(=O)c1ccc(OCCCc2ccccc2)cc1`, which IC50 is on record?
Answer: 990 nM

Question: Which IC50 does the source give for `CCCOc1ccc(S(=O)(=O)N2Cc3cc(O)c(O)cc3C[C@@H]2C(=O)NO)cc1` here?
Answer: 630 nM

Question: Which IC50 does the source give for `O=C(NO)[C@H]1Cc2cc(O)c(O)cc2CN1S(=O)(=O)c1ccc(Oc2cnccn2)cc1` here?
Answer: 820 nM

Question: With `O=C(NO)[C@H]1Cc2nccnc2CN1S(=O)(=O)c1ccc(OCCCc2ccccc2)cc1` as the compound, how does the IC50 read?
Answer: 630 nM

Question: Which IC50 does the source give for `COc1ccc(S(=O)(=O)N2Cc3nccnc3C[C@@H]2C(=O)NO)cc1` here?
Answer: 350 nM

Question: With `O=C(NO)[C@H]1Cc2nccnc2CN1S(=O)(=O)c1cccs1` as the compound, how does the IC50 read?
Answer: 960 nM

Question: With `O=C(NO)[C@H]1Cc2nccnc2CN1S(=O)(=O)c1ccc(Oc2cnccn2)cc1` as the compound, how does the IC50 read?
Answer: 110 nM

Question: For `CCOC(=O)COc1ccc(S(=O)(=O)N2Cc3nccnc3C[C@@H]2C(=O)NO)cc1`, which IC50 is on record?
Answer: 1000 nM

Question: Which IC50 does the source give for `COc1ccc(S(=O)(=O)N2Cc3cc(N)ccc3C[C@@H]2C(=O)NO)cc1` here?
Answer: 190 nM

Question: With `CCCCOCCCOc1ccc(S(=O)(=O)N2Cc3nccnc3C[C@@H]2C(=O)NO)cc1` as the compound, how does the IC50 read?
Answer: 260 nM

Question: With `Cc1ccc(S(=O)(=O)N2Cc3nccnc3C[C@@H]2C(=O)NO)cc1` as the compound, how does the IC50 read?
Answer: 2700 nM

Question: Which IC50 does the source give for `CCCCCCS(=O)(=O)N1Cc2nccnc2C[C@@H]1C(=O)NO` here?
Answer: 4400 nM

Question: For `Nc1ccc2c(c1)CN(S(=O)(=O)c1ccc(Oc3ncccn3)cc1)[C@@H](C(=O)NO)C2`, which IC50 is on record?
Answer: 4500 nM

Question: Which IC50 does the source give for `COCCc1ccc(S(=O)(=O)N2Cc3nccnc3C[C@@H]2C(=O)NO)s1` here?
Answer: 3000 nM

Question: With `CCOC(=O)CCCOc1ccc(S(=O)(=O)N2Cc3nccnc3C[C@@H]2C(=O)NO)cc1` as the compound, how does the IC50 read?
Answer: 1100 nM

Question: For `O=C(NO)[C@H]1Cc2nccnc2CN1S(=O)(=O)c1ccc(Oc2ccncc2)cc1`, which IC50 is on record?
Answer: 340 nM

Question: With `CSCCCOc1ccc(S(=O)(=O)N2Cc3nccnc3C[C@@H]2C(=O)NO)cc1` as the compound, how does the IC50 read?
Answer: 100 nM

Question: With `Nc1ccc(S(=O)(=O)N2Cc3nccnc3C[C@@H]2C(=O)NO)cc1` as the compound, how does the IC50 read?
Answer: 1800 nM

Question: With `O=C(NO)[C@H]1Cc2ccccc2CN1S(=O)(=O)c1cccs1` as the compound, how does the IC50 read?
Answer: 340 nM

Question: With `CN(C)CCCOc1ccc(S(=O)(=O)N2Cc3nccnc3C[C@@H]2C(=O)NO)cc1` as the compound, how does the IC50 read?
Answer: 18000 nM

Question: Which IC50 does the source give for `COc1ccc(S(=O)(=O)N2Cc3cc(NC(=O)CN)ccc3C[C@@H]2C(=O)NO)cc1` here?
Answer: 280 nM

Question: With `COc1ccc(S(=O)(=O)N2Cc3cc(N(CC(=O)O)CC(=O)O)ccc3C[C@@H]2C(=O)NO)cc1` as the compound, how does the IC50 read?
Answer: 360 nM

Question: For `Cc1ccccc1S(=O)(=O)N1Cc2nccnc2C[C@@H]1C(=O)NO`, which IC50 is on record?
Answer: 12000 nM

Question: Which IC50 does the source give for `CC(C)c1ccc(S(=O)(=O)N2Cc3ccccc3C[C@@H]2C(=O)NO)cc1` here?
Answer: 5500 nM

Question: With `O=C(NO)[C@H]1Cc2ccccc2CN1S(=O)(=O)c1ccccc1` as the compound, how does the IC50 read?
Answer: 42 nM

Question: With `CCCCOc1ccc(S(=O)(=O)N2Cc3ccccc3C[C@@H]2C(=O)NO)cc1` as the compound, how does the IC50 read?
Answer: 420 nM

Question: Which IC50 does the source give for `COc1ccc(S(=O)(=O)N2Cc3ccccc3C[C@@H]2C(=O)NO)cc1` here?
Answer: 280 nM
